Measured values as given in ChEMBL document CHEMBL1145462, “In vivo pharmacodynamic activity of the glycopeptide dalbavancin” (Antimicrob Agents Chemother, 2007).
≈ marks a conversion by molar mass, not a printed value.

What was measured:
Assay type in all cases: functional
Staphylococcus aureus [1] = assay: Antibacterial activity against Staphylococcus aureus 31005 by microdilution method
How it was run: (§1)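 MIC and MBC were determined by CLSI broth microdilution, in duplicate on at least two occasions. Staphylococci were grown in Mueller-Hinton broth and agar; pneumococci were plated on sheep blood agar.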

Staphylococcus aureus [2] = assay: Antibacterial activity against Staphylococcus aureus ATCC 25923 by microdilution method; how it was run: as §1
Staphylococcus aureus [3] = assay: Antibacterial activity against Staphylococcus aureus 33591 by microdilution method
How it was run: (§2)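 MICs in duplicate on at least two occasions by standard CLSI broth microdilution; S. aureus grown and quantified in Mueller-Hinton broth/agar.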

Staphylococcus aureus [4] = assay: Antibacterial activity against Staphylococcus aureus Smith by microdilution method; how it was run: as §2
Staphylococcus aureus [5] = assay: Antibacterial activity against Staphylococcus aureus 307109 by microdilution method; how it was run: as §1

`COc1cccc(OC)c1C(=O)N[C@@H]1C(=O)N2[C@@H]1SC(C)(C)[C@@H]2C(=O)O` [METHICILLIN] was tested. Which MIC (Staphylococcus aureus [1]) did it give?
The MIC was 0.12 µg/mL (≈ 0.315 µM).

And the MIC (Staphylococcus aureus [2])?
The MIC was 0.12 µg/mL (≈ 0.315 µM).

And the MIC (Staphylococcus aureus [3])?
The MIC was greater than 8 µg/mL.

What about the MIC (Staphylococcus aureus [4]) of the same molecule?
Its MIC is 0.12 µg/mL (≈ 0.315 µM).

What about the MIC (Staphylococcus aureus [5]) of the same molecule?
Its MIC is greater than 8 µg/mL.
